Measurements as given in ChEMBL document CHEMBL1125014, “Synthesis and structure-activity relationships of new 9-N-alkyl derivatives of 9(S)-erythromycylamine” (1990).
≈ marks a conversion by molar mass, not a printed value.

Legend:
[1] = tested on: Mus musculus; assay: ED50 value was measured by sc administration against streptococcus pyogenes infection in mice (in vivo, in experiment 2); assay type: functional
Outline: (§1)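 Infected mice were dosed orally or subcutaneously at 1 and 5 h postinfection, 0.25 mL of antibiotic solution in 10% aqueous ethanol per dose. Tartaric acid was added where needed for solubility. Several dose concentrations were tested to give the ED50.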

[2] = tested on: Mus musculus; assay: ED50 value was measured by sc administration against streptococcus pyogenes infection in mice (in vivo, in experiment 3); assay type: functional; outline: as §1
[3] = tested on: Mus musculus; assay: ED50 value was measured by po administration against streptococcus pyogenes infection in mice (in vivo, in experiment 2); assay type: functional; outline: as §1
[4] = tested on: Mus musculus; assay: ED50 value was measured by sc administration against staphylococcus aureus infection in mice (in vivo, in experiment 2); assay type: functional; outline: as §1
[5] = tested on: Mus musculus; assay: ED50 value was measured by sc administration against streptococcus pneumoniae infection in mice (in vivo, in experiment 2); assay type: functional; outline: as §1
[6] = tested on: Mus musculus; assay: ED50 value was measured by po administration against streptococcus pneumoniae infection in mice (in vivo, in experiment 2); assay type: functional; outline: as §1
[7] = tested on: Mus musculus; assay: Plasma concentration in mice was determined by oral administration, 20 mg/kg at 1 h; assay type: functional, organism-based; design: dose 20 mg/kg
Outline: (§2)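 Mice given 20 mg/kg orally or subcutaneously; peripheral plasma sampled at 5, 20 and 40 min and at 1, 2 and 4 h after dosing. Microbiological assay used Micrococcus luteus seeded in Antibiotic Medium 1, with zone sizes converted by the compound's own standard curve. Each value is the average of five mice per time point.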

[8] = tested on: Mus musculus; assay: Plasma concentration in mice was determined by oral administration, 20 mg/kg at 2 h; assay type: functional, organism-based; design: dose 20 mg/kg; outline: as §2
[9] = tested on: Mus musculus; assay: Plasma concentration in mice was determined by oral administration, 20 mg/kg at 4 h; assay type: functional, organism-based; design: dose 20 mg/kg; outline: as §2
[10] = tested on: Mus musculus; assay: Plasma concentration in mice was determined by oral administration, 20 mg/kg at 40 min; assay type: functional, organism-based; design: dose 20 mg/kg; outline: as §2
[11] = tested on: Mus musculus; assay: Plasma concentration in mice was determined by oral administration, 20 mg/kg at 5 min; assay type: functional, organism-based; design: dose 20 mg/kg; outline: as §2
[12] = species on record: Rattus norvegicus; assay: Fluid concentration in urine tissue was determined in rats at 6 h; assay type: functional
Outline: (§3)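 Rats dosed by gavage at 20 mg/kg; lung, liver, kidney, urine and serum sampled at 0.5, 1, 2, 4 and 6 h after dosing. Antibiotic measured by microbiological assay with Micrococcus luteus seeded in Antibiotic Medium 1. Zone sizes were read against the standard curve for the same compound. Each value is the average of three rats per time point.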

[13] = species on record: Rattus norvegicus; assay: Fluid concentration in kidney tissue was determined in rats at 0.5 h; assay type: functional
Outline: (§4)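 Rats were gavaged at 20 mg/kg and tissues sampled 0.5–6 h after dosing. Drug was assayed microbiologically with Micrococcus luteus seeded in Antibiotic Media 1. Zone sizes were read against each compound's own standard curve. Values are the mean of three rats per time point, in μg/g.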

[14] = species on record: Rattus norvegicus; assay: Fluid concentration in kidney tissue was determined in rats at 4 h; assay type: functional; outline: as §4
[15] = species on record: Rattus norvegicus; assay: Fluid concentration in liver tissue was determined in rats at 6 h; assay type: functional; outline: as §3
[16] = species on record: Rattus norvegicus; assay: Fluid concentration in serum tissue was determined in rats at 0.5 h; assay type: functional; outline: as §3
[17] = species on record: Rattus norvegicus; assay: Fluid concentration in serum tissue was determined in rats at 1 h; assay type: functional; outline: as §3
[18] = species on record: Rattus norvegicus; assay: Fluid concentration in serum tissue was determined in rats at 6 h; assay type: functional; outline: as §3
[19] = species on record: Rattus norvegicus; assay: Fluid concentration in urine tissue was determined in rats at 0.5 h; assay type: functional; outline: as §3
[20] = species on record: Rattus norvegicus; assay: Fluid concentration in urine tissue was determined in rats at 1 h; assay type: functional; outline: as §3
[21] = species on record: Rattus norvegicus; assay: Fluid concentration in urine tissue was determined in rats at 2 h; assay type: functional; outline: as §3
[22] = species on record: Rattus norvegicus; assay: Fluid concentration in urine tissue was determined in rats at 4 h; assay type: functional; outline: as §3
[23] = tested on: Rattus norvegicus; assay: Plasma concentration in rats was determined by subcutaneous administration, 20 mg/kg at 1 h; assay type: functional, organism-based; design: dose 20 mg/kg
Outline: (§5)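 Peripheral plasma antibiotic levels in rats given 20 mg/kg orally or subcutaneously. Plasma was sampled at timed points after dosing. Levels were measured by microbiological agar assay with Micrococcus luteus seeded in Antibiotic Media 1, reading zone sizes, and were calculated from a standard curve for the appropriate compound. Each value is the average of three rats per time point, in μg/mL.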

[24] = tested on: Rattus norvegicus; assay: Plasma concentration in rats was determined by subcutaneous administration, 20 mg/kg at 5 min; assay type: functional, organism-based; design: dose 20 mg/kg; outline: as §5
[25] = tested on: Enterococcus faecalis; assay: MIC value was measured against streptococcus faecalis.; assay type: functional
[26] = tested on: Mus musculus; assay: ED50 value was measured by po administration against staphylococcus aureus infection in mice (in vivo, in experiment 2); assay type: functional; outline: as §1
[27] = species on record: Rattus norvegicus
[28] = species on record: Rattus norvegicus; remark: listed apart in the source
[29] = species on record: Rattus norvegicus; remark: listed apart in the source
[30] = species on record: Rattus norvegicus; remark: listed apart in the source
[31] = species on record: Rattus norvegicus; assay: Fluid concentration in urine was determined in rats at 0.5 hr; assay type: functional; outline: as §3
[32] = species on record: Rattus norvegicus; assay: Fluid concentration in urine was determined in rats at 1 hr; assay type: functional; outline: as §3
[33] = species on record: Rattus norvegicus; assay: Fluid concentration in urine was determined in rats at 2 hr; assay type: functional; outline: as §3
[34] = species on record: Rattus norvegicus; assay: Fluid concentration in urine was determined in rats at 6 hr; assay type: functional; outline: as §3
[35] = species on record: Rattus norvegicus; assay: Fluid concentration in kidney tissue was determined in rats at 0.5 hr; assay type: functional; outline: as §4
[36] = species on record: Rattus norvegicus; assay: Fluid concentration in kidney tissue was determined in rats at 6 hr; assay type: functional; outline: as §4
[37] = species on record: Rattus norvegicus; assay: Fluid concentration in liver tissue was determined in rats at 2 hr; assay type: functional; outline: as §3
[38] = species on record: Rattus norvegicus; assay: Fluid concentration in serum was determined in rats at 0.5 hr; assay type: functional; outline: as §3
[39] = species on record: Rattus norvegicus; assay: Fluid concentration in serum was determined in rats at 1 hr; assay type: functional; outline: as §3
[40] = species on record: Rattus norvegicus; assay: Fluid concentration in serum was determined in rats at 6 hr; assay type: functional; outline: as §3
[41] = tested on: Rattus norvegicus; assay: Plasma concentration in rats was determined by subcutaneous administration, 20 mg/kg at 2 hr; assay type: functional, organism-based; design: dose 20 mg/kg; outline: as §5
[42] = tested on: Rattus norvegicus; assay: Plasma concentration in rats was determined by oral administration, 20 mg/kg at 1 hr; assay type: functional, organism-based; design: dose 20 mg/kg; outline: as §5
[43] = tested on: Rattus norvegicus; assay: Plasma concentration in rats was determined by oral administration, 20 mg/kg at 2 hr; assay type: functional, organism-based; design: dose 20 mg/kg; outline: as §5
[44] = tested on: Rattus norvegicus; assay: Plasma concentration in rats was determined by oral administration, 20 mg/kg at 8 hr; assay type: functional, organism-based; design: dose 20 mg/kg; outline: as §5
[45] = tested on: Enterococcus faecalis; assay: MIC value was measured against streptococcus faecalis X66; assay type: functional
Outline: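 Susceptibility determined by standard agar-dilution method against a panel of bacterial strains.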

[46] = species on record: Rattus norvegicus; assay: Fluid concentration in kidney tissue was determined in rats at 1 hr; assay type: functional; outline: as §4
[47] = species on record: Rattus norvegicus; assay: Fluid concentration in liver tissue was determined in rats at 6 hr; assay type: functional; outline: as §3
[48] = species on record: Mus musculus
[49] = species on record: Mus musculus; remark: listed apart in the source
[50] = species on record: Mus musculus; remark: listed apart in the source
[51] = species on record: Mus musculus; remark: listed apart in the source
[52] = species on record: Rattus norvegicus; remark: listed apart in the source
[53] = species on record: Rattus norvegicus; remark: listed apart in the source
[54] = species on record: Rattus norvegicus; remark: listed apart in the source
[55] = species on record: Rattus norvegicus; remark: listed apart in the source
[56] = species on record: Rattus norvegicus; remark: listed apart in the source

Q: Which results are given for `CCCN[C@@H]1[C@H](C)[C@@H](O)[C@](C)(O)[C@@H](CC)OC(=O)[C@H](C)[C@@H](OC2CC(C)(OC)C(O)C(C)O2)[C@H](C)[C@@H](OC2OC(C)CC(N(C)C)C2O)[C@](C)(O)C[C@H]1C` (stereo partly specified)?
A: ED50 [1]: 1.4 mg/kg; ED50 [2]: 1.7 mg/kg; ED50 [3]: 6 mg/kg; ED50 [4]: 2.1 mg/kg; ED50 [5]: 2.1 mg/kg; ED50 [6]: 13 mg/kg; Plasma concentration [7]: 0.08 µg/mL; Plasma concentration [8]: 0.07 µg/mL; Plasma concentration [9]: 0.06 µg/mL; Plasma concentration [10]: 0.036 µg/mL; Plasma concentration [11]: 0 µg/mL; Activity [12]: 11.3 µg/mL; Activity [13]: 0.1 µg/mL; Activity [14]: 4.28 µg/mL; Activity [15]: 1.19 µg/mL; Activity [16]: 0.15 µg/mL; Activity [17]: 0.04 µg/mL; Activity [18]: 0.05 µg/mL; Activity [19]: 3.92 µg/mL; Activity [20]: 3.78 µg/mL; Activity [21]: 4.8 µg/mL; Activity [22]: 18.63 µg/mL; Plasma concentration [23]: 0.14 µg/mL; Plasma concentration [24]: 0.04 µg/mL; MIC [25]: 0.12 µg/mL (≈ 0.154 µM); ED50 [26]: 25 mg/kg; Plasma concentration [27]: 0.01 µg/mL; Plasma concentration [28]: 0.28 µg/mL; Plasma concentration [29]: 0.08 µg/mL; Plasma concentration [30]: 0.06 µg/mL

Q: How did the Activity [31] turn out when `CC[C@H]1OC(=O)[C@H](C)[C@@H](O[C@H]2C[C@@](C)(OC)[C@@H](O)[C@H](C)O2)[C@H](C)[C@@H](O[C@@H]2O[C@H](C)C[C@H](N(C)C)[C@H]2O)[C@](C)(O)C[C@@H](C)C(=O)[C@H](C)[C@@H](O)[C@]1(C)O` [ERYTHROMYCIN] was run?
A: Its Activity is 7.5 µg/mL.

Q: And the Activity [32]?
A: Its Activity is 10.8 µg/mL.

Q: And the Activity [33]?
A: Its Activity is 2.5 µg/mL.

Q: And the Activity [34]?
A: The Activity was 0.35 µg/mL.

Q: What about the Activity [35] of the same molecule?
A: Its Activity is 0.17 µg/mL.

Q: And the Activity [36]?
A: The Activity was 0 µg/mL.

Q: What about the Activity [37] of the same molecule?
A: The Activity was 0.04 µg/mL.

Q: What about the Activity [38] of the same molecule?
A: Its Activity is 0.01 µg/mL.

Q: And the Activity [39]?
A: Its Activity is 0.4 µg/mL.

Q: What about the Activity [40] of the same molecule?
A: Its Activity is 0 µg/mL.

Q: What about the Plasma concentration [41] of the same molecule?
A: Its Plasma concentration is 1.06 µg/mL.

Q: And the Plasma concentration [42]?
A: The Plasma concentration was 0.04 µg/mL.

Q: What about the Plasma concentration [43] of the same molecule?
A: Its Plasma concentration is 0.03 µg/mL.

Q: And the Plasma concentration [44]?
A: The Plasma concentration was 0.01 µg/mL.

Q: What about the MIC [45] of the same molecule?
A: Its MIC is 0.06 µg/mL (≈ 0.0818 µM).

Q: What about the Activity [46] of the same molecule?
A: The Activity was 0.15 µg/mL.

Q: What about the Activity [47] of the same molecule?
A: The Activity was 0 µg/mL.

Q: What about the Plasma concentration [48] of the same molecule?
A: The Plasma concentration was 0 µg/mL.

Q: What about the Plasma concentration [49] of the same molecule?
A: The Plasma concentration was 0.01 µg/mL.

Q: What about the Plasma concentration [50] of the same molecule?
A: Its Plasma concentration is 0 µg/mL.

Q: And the Plasma concentration [51]?
A: Its Plasma concentration is 0.1 µg/mL.

Q: And the Plasma concentration [52]?
A: Its Plasma concentration is 1.31 µg/mL.

Q: And the Plasma concentration [53]?
A: The Plasma concentration was 1.21 µg/mL.

Q: And the Plasma concentration [54]?
A: The Plasma concentration was 1.16 µg/mL.

Q: What about the Plasma concentration [55] of the same molecule?
A: Its Plasma concentration is 0.7 µg/mL.

Q: What about the Plasma concentration [56] of the same molecule?
A: The Plasma concentration was 0 µg/mL.
